Activity calls are given as the source filed them. The rule behind the calls is not given here.

Results on 48 compounds are retold here after ChEMBL document CHEMBL4732164, “Structure-Based Design of Potent Selective Nanomolar Type-II Inhibitors of Glycogen Synthase Kinase-3β” (J Med Chem, 2021).

Experiment [1] has as its target T1, Glycogen synthase kinase-3 beta (Homo sapiens, UniProt P49841). Put plainly: Inhibition of recombinant human GSK-3beta using phosphorylated polypeptide as substrate incubated for 30 mins in presence of ATP by kinase-glo luminescence assay. The method in brief:
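Buffer is 50 mM HEPES pH 7.5, 1 mM EDTA, 1 mM EGTA, 15 mM magnesium acetate. Runs 30 min at 30 °C; luminescence read 10 min after reagent. Inhibition is relative to no-inhibitor maximal activity.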
Target sequence in this assay (P49841 whole entry): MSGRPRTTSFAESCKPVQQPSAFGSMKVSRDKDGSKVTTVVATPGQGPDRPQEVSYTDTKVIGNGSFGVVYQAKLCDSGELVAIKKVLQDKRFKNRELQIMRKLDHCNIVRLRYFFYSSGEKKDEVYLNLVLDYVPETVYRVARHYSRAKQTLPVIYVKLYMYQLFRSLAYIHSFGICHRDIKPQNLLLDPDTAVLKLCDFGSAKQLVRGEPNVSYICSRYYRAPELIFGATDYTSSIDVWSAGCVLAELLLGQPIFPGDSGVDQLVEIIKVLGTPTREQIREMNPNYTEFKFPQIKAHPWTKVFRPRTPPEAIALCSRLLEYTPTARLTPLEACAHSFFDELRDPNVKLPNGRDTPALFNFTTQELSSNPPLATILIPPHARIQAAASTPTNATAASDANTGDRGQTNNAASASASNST
On the technique in general: In Kinase-Glo more light means more ATP remaining.

The test system of another experiment is SH-SY5Y. Description: Neuroprotective activity against OA-induced neuronal injury in human SH-SY5Y cells assessed as reduction in cell death at 0.1 to 10 uM pre-incubated for 1 hrs followed by OA addition measured after 24 hrs by MTT assay. Type of experiment: functional, cell-based. The conditions noted are these: dose 0.1-10 µM. The method, boiled down:
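SH-SY5Y cells (DMEM, 10% FBS, 1% pen/strep, 37 °C, 5% CO2) seeded at 60,000/well and grown 48 h. Compound (0.1, 0.5, 1, 5, 10 μM) added 1 h before okadaic acid at 30 nM, then 24 h. Viability by MTT (0.5 mg/mL, ≥4 h), formazan in DMSO, A595, as % control. Mean ± SEM, three independent experiments.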
On the technique in general: Tetrazolium dyes change colour on reduction, which living cells bring about.

A short description of experiment [2]: Inhibition of Ustilago maydis GSK-3beta using Ser/Thr 6 peptide as substrate preincubated for 60 mins followed by ATP and substrate addition and measured after 45 mins by Z'lyte assay. Also on record: species or system Mycosarcoma maydis.
In experiment [3] the target is T1, Glycogen synthase kinase-3 beta. Put plainly: Inhibition of recombinant human GSK-3beta at 50 uM using phosphorylated polypeptide as substrate incubated for 30 mins in presence of ATP by kinase-glo luminescence assay relative to control. The method, boiled down: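 Kinase-Glo luminescence: 20 ng enzyme with test compound (DMSO ≤1% final), 25 μM substrate, 1 μM ATP. Buffer is 50 mM HEPES pH 7.5, 1 mM EDTA, 1 mM EGTA, 15 mM magnesium acetate. Runs 30 min at 30 °C; luminescence read 10 min after reagent. Inhibition is relative to no-inhibitor maximal activity.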
Target sequence in this assay (P49841 whole entry, looked up): as the sequence (P49841 whole entry) above

For the compound `COc1ccc(-c2ccnc(N[C@H]3CO[C@H]4[C@@H]3OC[C@@H]4NC(=O)Nc3cc(OC)cc(OC)c3)n2)cc1`, in experiment [1], the half-inhibitory concentration (IC50) (usually the concentration at which inhibition is half-maximal) is 0.421 µM. Besides, the outcome in the experiment on SH-SY5Y was Active.
For `O=C(O)CCCNC(=O)c1cc(Oc2ccc(NC(=O)Nc3ccc(Cl)c(C(F)(F)F)c3)cc2)ccn1`, in experiment [2], the IC50 is 0.154 µM.
On to `CSCC(=O)N1C[C@@H](NC(=O)Nc2cccc(SC)c2)C[C@H]1C(=O)N[C@H](Cc1c[nH]c2ccccc12)C(N)=O`, for which the IC50 in experiment [1] was above 50 µM. Further, in experiment [3], the inhibition (as a rule, the percentage by which the read-out fell short of the control) is 5%.
For `O=C(c1ccccc1)N1C[C@@H](F)[C@@H](OCc2nc3cc(C(F)(F)F)ccc3[nH]2)C1`, the 50% inhibitory concentration (IC50) in experiment [1] is above 50 µM. For the same compound, the inhibition in experiment [3] was determined as 7%.
In turn, `CC(C)(C)c1cc(NC(=O)Nc2ccc(OCCN3CCOCC3)c3ccccc23)n(-c2cccc(N)c2)n1` gave an IC50 in experiment [2] of 1.1 µM.
Turning to `CN(C)c1ccc(-c2ccnc(N[C@H]3CO[C@H]4[C@@H]3OC[C@@H]4NC(=O)Nc3cccc(C(F)(F)F)c3)n2)cc1`, the IC50 in experiment [1] was determined as 5.66 µM.
For `COc1ccc(C(=O)N2C[C@@H](F)[C@@H](OCc3nc4cc(C(F)(F)F)ccc4[nH]3)C2)cc1`, the IC50 in experiment [1] was above 50 µM. In experiment [3], the inhibition was 33%.
In the case of `Cn1c(CO[C@H]2CN(Cc3c[nH]c4ccccc34)C[C@H]2F)nc2ccccc21`, the IC50 in experiment [1] was above 50 µM. Besides, the inhibition in experiment [3] was found to be 14%.
The corresponding values for `CSc1cccc(NC(=O)NC2C[C@@H]3CCCN2CC3CN(C)c2ccccc2)c1` (some centres undefined) are above 50 µM and 1%.
Consider `CC(C)(C)c1ccnc(N[C@H]2CO[C@H]3[C@@H]2OC[C@@H]3NC(=O)Nc2cccc(C(F)(F)F)c2)n1`, for which the IC50 in experiment [1] was determined as 14 µM.
As for `COC(=O)c1ccc2c(c1)nc1n2[C@@H](CNC(=O)Nc2ccccc2)COC1`, the IC50 in experiment [1] is above 50 µM. In addition, the inhibition in experiment [3] was determined as 1%.
As for `COC(=O)c1cccc(NC(=S)N[C@H]2CO[C@H]3[C@@H]2OC[C@H]3OC(=O)Nc2cccc(C(F)(F)F)c2)c1`, the IC50 in experiment [1] is above 50 µM. In addition, the inhibition in experiment [3] amounted to 21%.
Take `O=C(Nc1cccc(C(F)(F)F)c1)N[C@H]1CO[C@H]2[C@@H]1OC[C@@H]2Nc1nccc(-c2ccco2)n1`: in experiment [1], the IC50 amounted to 2.95 µM.
On to `Cn1cccc1C(=O)N1C[C@H](NC(=O)Nc2ccc(F)cc2F)C[C@@H]1C(=O)N[C@H](Cc1c[nH]c2ccccc12)C(N)=O`, for which, in experiment [1], the IC50 was above 50 µM. Further, the inhibition in experiment [3] came to 6%.
On to `N#Cc1cccc(NC(=O)N[C@H]2CO[C@H]3[C@@H]2OC[C@@H]3Nc2nccc(-c3cccc(F)c3)n2)c1`, for which, in experiment [1], the IC50 amounted to 2.08 µM. Also, the result in the experiment with SH-SY5Y was Active.
`O=C(Nc1cccc(C(F)(F)F)c1)N[C@H]1CO[C@H]2[C@@H]1OC[C@@H]2Nc1nccc(-c2cccs2)n1`: in experiment [1], the IC50 stood at 4.04 µM.
Regarding `O=C(c1ccncc1)N1C[C@@H](F)[C@@H](OCc2nc3ccc(F)cc3[nH]2)C1`, the IC50 in experiment [1] is above 50 µM. Also, the inhibition in experiment [3] was 19%.
On to `O=C(c1cccnc1)N1C[C@@H](F)[C@@H](OCc2nc3cc(C(F)(F)F)ccc3[nH]2)C1`, for which the 50% inhibitory concentration (IC50) in experiment [1] was above 50 µM. Moreover, the inhibition in experiment [3] was determined as 14%.
For the compound `O=C(Nc1cccc(C(F)(F)F)c1)N[C@H]1CO[C@H]2[C@@H]1OC[C@@H]2Nc1nccc(-c2cccc(F)c2)n1`, in experiment [1], the IC50 was determined as 2.06 µM. Moreover, in the experiment on SH-SY5Y, the outcome was Active.
`CC(=O)Nc1ccc(CN2C[C@@H](F)[C@@H](OCc3nc4cc(C)c(C)cc4[nH]3)C2)cc1`: the IC50 in experiment [1] was above 50 µM. Also, the inhibition in experiment [3] stood at 2%.
Take `O=C(Nc1cccc(C(F)(F)F)c1)O[C@@H]1CO[C@H]2[C@@H]1OC[C@@H]2NC(=S)Nc1ccc(Cl)cc1`: the IC50 in experiment [1] is above 50 µM. In addition, the inhibition in experiment [3] turned out to be 41%.
Take `CS(=O)(=O)c1ccc(CN2C[C@@H](F)[C@@H](OCc3nc4cc(C(F)(F)F)ccc4[nH]3)C2)cc1`: the IC50 in experiment [1] is above 50 µM. In experiment [3], the inhibition was determined as 19%.
Regarding `N#Cc1ccc(CN2C[C@@H](F)[C@@H](OCc3nc4cc(C(F)(F)F)ccc4[nH]3)C2)cc1`, in experiment [1], the half-inhibitory concentration (IC50) is above 50 µM. Further, the inhibition in experiment [3] turned out to be 2%.
Turning to `O=C(Nc1cccc(C(F)(F)F)c1)N[C@H]1CO[C@H]2[C@@H]1OC[C@H]2OC(=O)Nc1cccc2ccccc12`, the IC50 in experiment [1] was above 50 µM. Moreover, the inhibition in experiment [3] was 35%.
In experiment [2], `CNC(=O)c1cc(Oc2ccc(NC(=O)Nc3ccc(Cl)c(C(F)(F)F)c3)cc2)ccn1` [SORAFENIB] had an IC50 of 0.71 µM.
Regarding `COc1ccc2nc(CO[C@H]3CN(Cc4ccnc5ccccc45)C[C@H]3F)[nH]c2c1`, in experiment [1], the IC50 is above 50 µM. Besides, in experiment [3], the inhibition was 13%.
`COc1ccccc1-c1ccnc(N[C@H]2CO[C@H]3[C@@H]2OC[C@@H]3NC(=O)Nc2cccc(C#N)c2)n1`: in experiment [1], the IC50 worked out at 6.08 µM. Moreover, in the experiment on SH-SY5Y, the result was inactive.
Take `O=C(Nc1cccc(C(F)(F)F)c1)O[C@@H]1CO[C@H]2[C@@H]1OC[C@@H]2Nc1nccc(-c2ccc3c(c2)OCO3)n1`: the IC50 in experiment [1] amounted to 1.08 µM. Besides, in the experiment with SH-SY5Y, the outcome was inactive.
Consider `CNC(=O)c1cc(Oc2ccc(NC(=O)Nc3cc(C(F)(F)F)c(Cl)cc3OCCCC(=O)O)cc2)ccn1`, for which the IC50 in experiment [2] is 0.057 µM.
Turning to `COc1ccccc1-c1ccnc(N[C@H]2CO[C@H]3[C@@H]2OC[C@@H]3NC(=O)Nc2cccc(C(F)(F)F)c2)n1`, the IC50 in experiment [1] was found to be 27 µM.
The compound `Cc1ccc(-n2nc(C(C)(C)C)cc2NC(=O)Nc2ccc(OCCN3CCOCC3)cc2)cc1` had an IC50 in experiment [2] of 10.3 µM.
Take `COc1ccc(-c2ccnc(N[C@H]3CO[C@H]4[C@@H]3OC[C@@H]4NC(=O)Nc3cccc(C#N)c3)n2)cc1`: in experiment [1], the IC50 was determined as 0.087 µM. The result in the experiment with SH-SY5Y was Active.
Turning to `O=C(Nc1cccc(C(F)(F)F)c1)N[C@H]1CO[C@H]2[C@@H]1OC[C@@H]2Nc1nccc(C2CCCC2)n1`, the IC50 in experiment [1] was found to be 11.9 µM.
For the compound `O=C(Nc1cccc2ccccc12)N[C@H]1CO[C@H]2[C@@H]1OC[C@H]2OC(=O)Nc1ccccc1`, the IC50 in experiment [1] is above 50 µM. Moreover, the inhibition in experiment [3] is 21%.
For `CC(C)=CC(=O)N1CC(NC(=O)Nc2ccc(F)cc2F)CC1C(=O)N[C@H](Cc1c[nH]c2ccccc12)C(N)=O` (some centres undefined), in that order: above 50 µM and 5%.
With `CCNC(=O)N[C@H]1CO[C@H]2[C@@H]1OC[C@@H]2Nc1nccc(-c2ccc(OC)cc2)n1`, the IC50 in experiment [1] amounted to 0.117 µM. Further, the outcome with SH-SY5Y was Active.
`Cn1sc(=O)n(Cc2ccccc2)c1=O`: in the experiment with SH-SY5Y, the result was Active.
On to `COc1ccc(-c2ccnc(N[C@H]3CO[C@H]4[C@@H]3OC[C@@H]4NC(=O)Nc3ccccc3)n2)cc1`, for which, in experiment [1], the IC50 was 0.56 µM. Moreover, in the experiment with SH-SY5Y, the outcome was Active.
Regarding `O=C(Nc1cccc(C(F)(F)F)c1)N[C@H]1CO[C@H]2[C@@H]1OC[C@@H]2n1nnnc1-c1cccc(CN2CCCC2)c1`, the 50% inhibitory concentration (IC50) in experiment [1] is above 50 µM. The inhibition in experiment [3] worked out at 7%.
On to `CCOC(=O)Cc1ccc(-n2nc(C(C)(C)C)cc2NC(=O)Nc2ccc(OCCN3CCOCC3)c3ccccc23)cc1`, for which the IC50 in experiment [2] was found to be 1.8 µM.
`O=C(Nc1cccc2ccccc12)O[C@@H]1CO[C@H]2[C@@H]1OC[C@@H]2NC(=S)Nc1ccc(Cl)cc1`: the IC50 in experiment [1] was above 50 µM. For the same compound, the inhibition in experiment [3] came out at 39%.
For the compound `Cc1nn(-c2ccccc2[N+](=O)[O-])c(C)c1[C@@H]1C=C[C@@H](NC(=O)Nc2cccc(C#N)c2)C1`, in experiment [1], the IC50 was above 50 µM. Also, the inhibition in experiment [3] amounted to 26%.
As for `CC(C)(C)c1cc(NC(=O)Nc2ccc(Cl)cc2)n(-c2cccc(N)c2)n1`, in experiment [2], half-maximal inhibition (IC50) was put at 7.8 µM.
`Cc1ccc(-n2nc(C(C)(C)C)cc2NC(=O)Nc2ccc(OCCN3CCOCC3)c3ccccc23)cc1` [DORAMAPIMOD]: the IC50 in experiment [2] was found to be 1.06 µM.
In the case of `O=C(Nc1ccccc1)N[C@H]1CO[C@H]2[C@@H]1OC[C@@H]2Nc1nccc(-c2cccs2)n1`, the IC50 in experiment [1] is 2.7 µM.
`COc1ccc(-c2ccnc(N[C@H]3CO[C@H]4[C@@H]3OC[C@@H]4NC(=O)Nc3cccc(C(F)(F)F)c3)n2)cc1`: the IC50 in experiment [1] is 9.75 µM.
As to `Cc1cc2nc(CO[C@H]3CN(Cc4cccnc4)C[C@H]3F)[nH]c2cc1C`, in experiment [1], the half-inhibitory concentration (IC50) is above 50 µM. In addition, the inhibition in experiment [3] amounted to 5%.
For `O=C(Nc1cccc(C(F)(F)F)c1)N[C@H]1CO[C@H]2[C@@H]1OC[C@@H]2OC(=O)Nc1ccc(Oc2ccccc2)cc1`, in experiment [1], the IC50 is above 50 µM. Moreover, the inhibition in experiment [3] was found to be 42%.
